Test results reported in ChEMBL document CHEMBL1157283, “Cytotoxic xenia diterpenoids from the soft coral Xenia umbellata” (2006).
In brackets after ≈: the same amount, converted by molar mass.

Experiments:
P388 = experiment: Cytotoxicity against mouse P388 cells; format: functional; settings: read-out: ED50 (the source's name)
A549 = experiment: Cytotoxicity against human A549 cells; format: functional, cell-based
Method in brief: (§1)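 Human A549 (lung adenocarcinoma) and HT-29 (colon adenocarcinoma) cells were obtained from ATCC. In vitro cytotoxicity was measured on the cultured cells.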

HT-29 = experiment: Cytotoxicity against human HT29 cells; format: functional, cell-based; method in brief: as §1

SMILES	EC50 (P388) [µg/mL]	Activity (A549)	Activity (HT-29)
COC(=O)[C@@H]1[C@@H](/C(=C\CC(O)C(C)(C)O)COC(C)=O)CC[C@@]2(C)C[C@]1(O)CC[C@H]2O (stereo partly drawn) [UMBELLACIN I]	3.6 (≈ 8.13 µM)	Not toxic	Not toxic
C=C1CC[C@@H]2O[C@@]2(C)CC[C@H](/C(=C\CC(O)C(C)(C)O)COC(C)=O)[C@H]1C(=O)OC (stereo partly drawn) [UMBELLACIN H]	3.4 (≈ 8.01 µM)	Not toxic	Not toxic
COC(=O)[C@@H]1[C@@H](/C(=C\CC(O)C(C)(C)O)COC(C)=O)CC[C@]2(C)[C@@H]3CC[C@]12CO3 (stereo partly drawn) [UMBELLACIN D]	4.2 (≈ 9.89 µM)	Not toxic	Not toxic
COC(=O)[C@H]1C2=CC[C@@H](O)[C@@](C)(CC[C@@H]1/C(=C\CC(O)C(C)(C)O)COC(C)=O)C2 (stereo partly drawn) [UMBELLACIN E]	3.8 (≈ 8.95 µM)	Not toxic	Not toxic
CC(C)(O)/C=C/C=C(/C=O)[C@H]1CC[C@@]2(C)C[C@](O)(CC[C@H]2O)[C@@H]1C=O		Not toxic	Not toxic
C=C1CC[C@@H]2O[C@@]2(C)CC[C@H]2[C@H]1C(=O)O[C@@]2(/C=C/C1OC1(C)C)CO (stereo partly drawn)		Not toxic	Not toxic
CC(C)(O)/C=C/C=C1/COC(=O)[C@H]2C3=CC[C@@H](O)[C@@](C)(CC[C@H]12)C3		Not toxic	Not toxic
C=C(C)C(O)C/C=C(/COC(C)=O)[C@H]1CC[C@@]2(C)C[C@](O)(CC[C@H]2O)[C@@H]1C(=O)OC (stereo partly drawn) [UMBELLACIN B]	1.6 (≈ 3.77 µM)	Not toxic	Not toxic
C=C1C[C@@H](O)/C=C(\C)CC[C@@H]2/C(=C\C=C\C(C)(C)O)[C@@H](OC)O[C@H](OC)[C@@H]12		Not toxic	Not toxic
C=C1CC[C@@H]2O[C@@]2(C)CC[C@H]2[C@H]1C(=O)O[C@@]2(/C=C/C1OC1(C)C)COC(C)=O (stereo partly drawn)		Not toxic	Not toxic
C=C1CC/C=C(\C)CC[C@H](/C(=C\CC(O)C(C)(C)O)COC(C)=O)[C@H]1C(=O)OC (stereo partly drawn) [UMBELLACIN F]	3.7 (≈ 9.06 µM)	Not toxic	Not toxic
